Assay results as given in ChEMBL document CHEMBL4020804, “Minor phenolics from Angelica keiskei and their proliferative effects on Hep3B cells” (Bioorg Med Chem Lett, 2017).

Experiments:
Hep 3B2 [1] = experiment: Cytoprotective activity against GOX-induced oxidative stress in human Hep3B cells assessed as cell survival at 0.1 uM treated for 5 hrs with 15 mU/ml GOX challenge by MTT assay (reference value: 41.51 +/- 1.39%); type: functional; settings: read-out: Survival
Hep 3B2 [2] = experiment: Cytoprotective activity against GOX-induced oxidative stress in human Hep3B cells assessed as cell survival at 100 uM treated for 5 hrs with 15 mU/ml GOX challenge by MTT assay (reference value: 41.51 +/- 1.39%); type: functional; settings: read-out: Survival
Hep 3B2 [3] = experiment: Cytoprotective activity against GOX-induced oxidative stress in human Hep3B cells assessed as cell survival at 1 uM treated for 5 hrs with 15 mU/ml GOX challenge by MTT assay (reference value: 41.51 +/- 1.39%); type: functional; settings: read-out: Survival
Hep 3B2 [4] = experiment: Cytoprotective activity against GOX-induced oxidative stress in human Hep3B cells assessed as cell survival at 10 uM treated for 5 hrs with 15 mU/ml GOX challenge by MTT assay (reference value: 41.51 +/- 1.39%); type: functional; settings: read-out: Survival
NIH3T3 [5] = experiment: Cytoprotective activity against GOX-induced oxidative stress in mouse NIH/3T3 cells assessed as cell survival at 0.1 uM treated for 5 hrs with 15 mU/ml GOX challenge by MTT assay (reference value: 42.71 +/- 2.10%); type: functional; settings: NIH3T3, 5 h, read-out: Survival
Hep 3B2 [6] = experiment: Cytoprotective activity against GOX-induced oxidative stress in human Hep3B cells assessed as increase in cell survival treated for 5 hrs with 15 mU/ml GOX challenge by MTT assay; type: functional, cell-based
Summary of the method: (§1)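 Cells plated at 7×10^4 per well; next day exposed for 5 h to compound (0.1–100 μM) with 15 mU/ml glucose oxidase in growth medium. Viability expressed relative to GOX-free cells; α-tocopherol positive control.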

NIH3T3 [7] = experiment: Cytoprotective activity against GOX-induced oxidative stress in mouse NIH/3T3 cells assessed as cell survival at 1 uM treated for 5 hrs with 15 mU/ml GOX challenge by MTT assay (reference value: 42.71 +/- 2.10%); type: functional; settings: NIH3T3, 5 h, read-out: Survival
NIH3T3 [8] = experiment: Cytoprotective activity against GOX-induced oxidative stress in mouse NIH/3T3 cells assessed as cell survival at 10 uM treated for 5 hrs with 15 mU/ml GOX challenge by MTT assay (reference value: 42.71 +/- 2.10%); type: functional; settings: NIH3T3, 5 h, read-out: Survival
NIH3T3 [9] = experiment: Cytoprotective activity against GOX-induced oxidative stress in mouse NIH/3T3 cells assessed as cell survival at 100 uM treated for 5 hrs with 15 mU/ml GOX challenge by MTT assay (reference value: 42.71 +/- 2.10%); type: functional; settings: NIH3T3, 5 h, read-out: Survival
NIH3T3 [10] = experiment: Cytoprotective activity against GOX-induced oxidative stress in mouse NIH/3T3 cells assessed as increase in cell survival treated for 5 hrs with 15 mU/ml GOX challenge by MTT assay; type: functional, cell-based; summary of the method: as §1
Hep 3B2 [11] = experiment: Cytoprotective activity against GOX-induced cytotoxicity in human Hep3B cells assessed as LDH release at 0.1 uM treated for 5 hrs with 15 mU/ml GOX challenge by spectrophotometric method (reference value: 60.94 +/- 1.18%); type: functional
Hep 3B2 [12] = experiment: Cytoprotective activity against GOX-induced cytotoxicity in human Hep3B cells assessed as LDH release at 1 uM treated for 5 hrs with 15 mU/ml GOX challenge by spectrophotometric method (reference value: 60.94 +/- 1.18%); type: functional
Hep 3B2 [13] = experiment: Cytoprotective activity against GOX-induced cytotoxicity in human Hep3B cells assessed as LDH release at 10 uM treated for 5 hrs with 15 mU/ml GOX challenge by spectrophotometric method (reference value: 60.94 +/- 1.18%); type: functional
Hep 3B2 [14] = experiment: Cytoprotective activity against GOX-induced cytotoxicity in human Hep3B cells assessed as LDH release at 100 uM treated for 5 hrs with 15 mU/ml GOX challenge by spectrophotometric method (reference value: 60.94 +/- 1.18%); type: functional
Hep 3B2 [15] = experiment: Cytoprotective activity against GOX-induced cytotoxicity in human Hep3B cells assessed as decrease in LDH release treated for 5 hrs with 15 mU/ml GOX challenge by spectrophotometric method; type: functional, cell-based
NIH3T3 [16] = experiment: Cytoprotective activity against GOX-induced cytotoxicity in mouse NIH/3T3 cells assessed as LDH release at 0.1 uM treated for 5 hrs with 15 mU/ml GOX challenge by spectrophotometric method (reference value: 63.34 +/- 1.85%); type: functional
NIH3T3 [17] = experiment: Cytoprotective activity against GOX-induced cytotoxicity in mouse NIH/3T3 cells assessed as LDH release at 1 uM treated for 5 hrs with 15 mU/ml GOX challenge by spectrophotometric method (reference value: 63.34 +/- 1.85%); type: functional
NIH3T3 [18] = experiment: Cytoprotective activity against GOX-induced cytotoxicity in mouse NIH/3T3 cells assessed as LDH release at 10 uM treated for 5 hrs with 15 mU/ml GOX challenge by spectrophotometric method (reference value: 63.34 +/- 1.85%); type: functional
NIH3T3 [19] = experiment: Cytoprotective activity against GOX-induced cytotoxicity in mouse NIH/3T3 cells assessed as LDH release at 100 uM treated for 5 hrs with 15 mU/ml GOX challenge by spectrophotometric method (reference value: 63.34 +/- 1.85%); type: functional
NIH3T3 [20] = experiment: Cytoprotective activity against GOX-induced cytotoxicity in mouse NIH/3T3 cells assessed as decrease in LDH release treated for 5 hrs with 15 mU/ml GOX challenge by spectrophotometric method; type: functional, cell-based
Hep 3B2 [21] = experiment: Proliferative activity against human Hep3B cells assessed as cell viability at 0.1 uM after 4 days by cell counting method relative to control; type: functional; settings: 96 h, read-out: Activity
Summary of the method: (§2)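 Hep3B kept in DMEM/10% FBS, 37°C, 5% CO2, then seeded at 1×10^5 cells/ml in medium containing compound (0.1–100 μM; DMSO-only control) in monolayer. Cells were checked daily by microscope for attachment and morphology, and counted after 4 days, in triplicate, in three independent experiments. Counts are given as % of the 0 μM group.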

Hep 3B2 [22] = experiment: Proliferative activity against human Hep3B cells assessed as cell viability at 1 uM after 4 days by cell counting method relative to control; type: functional; settings: 96 h, read-out: Activity; summary of the method: as §2
Hep 3B2 [23] = experiment: Proliferative activity against human Hep3B cells assessed as cell viability at 10 uM after 4 days by cell counting method relative to control; type: functional; settings: 96 h, read-out: Activity; summary of the method: as §2
Hep 3B2 [24] = experiment: Proliferative activity against human Hep3B cells assessed as cell viability at 100 uM after 4 days by cell counting method relative to control; type: functional; settings: 96 h, read-out: Activity; summary of the method: as §2
Hep 3B2 [25] = experiment: Proliferative activity against human Hep3B cells assessed as cell viability after 4 days by cell counting method; type: functional, cell-based; summary of the method: as §2
Hep 3B2 [26] = experiment: Cytotoxicity against human Hep3B cells assessed as effect on cell attachment at 0.1 to 100 uM measured every day during 4 days incubation period by microscopic method; type: cell-based; settings: hep 3b2, 96 h; summary of the method: as §2
Hep 3B2 [27] = experiment: Cytotoxicity against human Hep3B cells assessed as effect on cell morphology at 0.1 to 100 uM measured every day during 4 days incubation period by microscopic method; type: cell-based; settings: hep 3b2, 96 h; summary of the method: as §2

SMILES	viability at 0.1 µM (Hep 3B2 [1]) [%]	viability at 100 µM (Hep 3B2 [2]) [%]	viability at 1 µM (Hep 3B2 [3]) [%]	viability at 10 µM (Hep 3B2 [4]) [%]	viability at 0.1 µM (NIH3T3 [5]) [%]	Activity (Hep 3B2 [6])	viability at 1 µM (NIH3T3 [7]) [%]	viability at 10 µM (NIH3T3 [8]) [%]	viability at 100 µM (NIH3T3 [9]) [%]	Activity (NIH3T3 [10])	Activity (Hep 3B2 [11]) [%]	Activity (Hep 3B2 [12]) [%]	Activity (Hep 3B2 [13]) [%]	Activity (Hep 3B2 [14]) [%]	Activity (Hep 3B2 [15])	Activity (NIH3T3 [16]) [%]	Activity (NIH3T3 [17]) [%]	Activity (NIH3T3 [18]) [%]	Activity (NIH3T3 [19]) [%]	Activity (NIH3T3 [20])	other results
Cc1c(C)c2c(c(C)c1O)CC[C@@](C)(CCC[C@H](C)CCC[C@H](C)CCCC(C)C)O2 [ALPHA-TOCOPHEROL]	62.2	79.6	66.8	70.7	61.2	Dose-dependent effect	65.8	69.1	77.9	Dose-dependent effect	25.13	21.14	18.89	13	Dose-dependent effect	26.51	22.37	15.02	10.51	Dose-dependent effect	–
CC(C)C(=O)O[C@@H]1Cc2c(ccc3ccc(=O)oc23)OC1(C)C	44.8	82.3	56.1	66.5	45.7	Dose-dependent effect	55.6	67.4	83.1	Dose-dependent effect	28.99	23.78	18.04	7.64	Dose-dependent effect	31.31	25.89	19.53	8.13	Dose-dependent effect	viability at 0.1 µM (Hep 3B2 [21]): 100%; viability at 1 µM (Hep 3B2 [22]): 101%; viability at 10 µM (Hep 3B2 [23]): 110%; viability at 100 µM (Hep 3B2 [24]): 147%; Activity (Hep 3B2 [25]): Dose-dependent effect; Activity (Hep 3B2 [26]): Non-Toxic; Activity (Hep 3B2 [27]): Non-Toxic
C/C(=C\Cc1c(O)ccc(C(=O)/C=C/c2ccc(O)cc2)c1O)CCC(=O)O	44.3	74.1	45.5	57.1	43.2	Dose-dependent effect	44.7	57.8	74.5	Dose-dependent effect	30.97	20.34	16.93	7.6	Dose-dependent effect	36.37	20.71	18.78	6.96	Dose-dependent effect	viability at 0.1 µM (Hep 3B2 [21]): 100%; viability at 1 µM (Hep 3B2 [22]): 100%; viability at 10 µM (Hep 3B2 [23]): 107%; viability at 100 µM (Hep 3B2 [24]): 115%; Activity (Hep 3B2 [25]): Dose-dependent effect; Activity (Hep 3B2 [26]): Non-Toxic; Activity (Hep 3B2 [27]): Non-Toxic
